In ChEMBL document CHEMBL1145003, “Design and synthesis of highly potent benzodiazepine gamma-secretase inhibitors: preparation of (2S,3R)-3-(3,4-difluorophenyl)-2-(4-fluorophenyl)-4- hydroxy-N-((3S)-1-methyl-2-oxo-5- phenyl-2,3-dihydro-1H-benzo[e][1,4]-diazepin-3-yl)butyramide by use of an asymmetric Ireland-Claisen rearrangement” (J Med Chem, 2003) one finds IC50 data, which are given here for 25 compounds.

pIC50: −log10 of the molar value.

This assay is described as follows: Inhibitory activity against human gamma-secretase in SH-SY5Y neuroblastoma cells. It counts as cell-based. An outline of the steps:
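Whole-cell assay in SH-SY5Y neuroblastoma cells overexpressing exogenous substrate A4CTF, cleaved by endogenous human γ-secretase. IC50 determined over 0.3 nM to 10 µM; values are the mean of at least three determinations, reported with SD.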
For orientation: pIC50 means the negative decadic logarithm of the IC50, by convention in mol/L. Lower therefore signals a large IC50. Compound `CN1C(=O)[C@@H](NC(=O)[C@@H](c2ccc(F)cc2)[C@H](CBr)c2ccc(F)c(F)c2)N=C(c2ccccc2)c2ccccc21` showed a pIC50 of 8.17.

Compound `C=C[C@H](c1ccc(F)c(F)c1)[C@@H](C(=O)N[C@H]1N=C(c2ccccc2)c2ccccc2N(C)C1=O)c1ccc(F)cc1` showed a pIC50 of 7.00.

The compound `CC[C@H](c1ccc(F)c(F)c1)[C@@H](C(=O)N[C@H]1N=C(c2ccccc2)c2ccccc2N(C)C1=O)c1ccc(F)cc1` gave a pIC50 of 6.67.

In turn, `CN1C(=O)[C@@H](NC(=O)[C@@H](c2ccc(F)cc2)C(O)c2ccc(Cl)c(Cl)c2)N=C(c2ccccc2)c2ccccc21` (stereo not given in full) showed a pIC50 of 8.92.

For the compound `C[C@H](C(=O)N[C@H]1N=C(c2ccccc2)c2ccccc2N(C)C1=O)[C@H](OC(N)=O)c1ccc(Cl)c(Cl)c1`, the pIC50 is 5.61.

`C[C@H](Cc1ccc(Cl)c(Cl)c1)C(=O)N[C@H]1N=C(c2ccccc2)c2ccccc2N(C)C1=O` gave a pIC50 of 6.49.

For the compound `CC(C(=O)N[C@H]1N=C(c2ccccc2)c2ccccc2N(C)C1=O)C(CO)c1ccc(F)c(F)c1` (stereo not given in full), the pIC50 was 8.16.

As for `CO[C@H](c1ccc(Cl)c(Cl)c1)[C@H](C)C(=O)N[C@H]1N=C(c2ccccc2)c2ccccc2N(C)C1=O`, the pIC50 is 7.23.

In turn, `CC(C(=O)N[C@H]1N=C(c2ccccc2)c2ccccc2N(C)C1=O)/C(=N/O)c1ccc(Cl)c(Cl)c1` (stereo not given in full) showed a pIC50 of 7.46.

The compound `CC(C(=O)N[C@H]1N=C(c2ccccc2)c2ccccc2N(C)C1=O)C(=O)c1ccc(Cl)c(Cl)c1` (stereo not given in full) gave a pIC50 of 6.03.

In the case of `CN1C(=O)[C@@H](NC(=O)[C@H](c2ccc(F)cc2)[C@@H](O)c2ccc(F)c(F)c2)N=C(c2ccccc2)c2ccccc21`, the pIC50 is 8.02.

Turning to `C[C@H](C(=O)N[C@H]1N=C(c2ccccc2)c2ccccc2N(C)C1=O)[C@H](OS(N)(=O)=O)c1ccc(Cl)c(Cl)c1`, the pIC50 was 6.35.

As to `CN1C(=O)[C@@H](NC(=O)[C@@H](c2ccc(F)cc2)[C@H](CO)c2ccc(F)c(F)c2)N=C(c2ccccc2)c2ccccc21`, the pIC50 was 10.15. This pIC50 lies 3.80 log units higher than the previous one.

The compound `CN1C(=O)[C@@H](NC(=O)[C@@H](Cc2ccc(Cl)c(Cl)c2)c2ccc(F)cc2)N=C(c2ccccc2)c2ccccc21` showed a pIC50 of 7.82. This pIC50 lies 2.33 log units lower than the previous one.

Consider `O=C1Nc2ccccc2N(c2ccccc2)C[C@@H]1NC(=O)[C@@H](c1ccc(F)cc1)[C@H](CO)c1ccc(F)c(F)c1`, for which the pIC50 was 10.15.

Compound `CN1C(=O)[C@@H](NC(=O)[C@H](c2ccc(F)cc2)[C@@H](O)c2ccc(Cl)c(Cl)c2)N=C(c2ccccc2)c2ccccc21` had a pIC50 of 7.17.

Regarding `C[C@@H](C(=O)N[C@H]1N=C(c2ccccc2)c2ccccc2N(C)C1=O)[C@H](O)c1ccc(Cl)c(Cl)c1`, the pIC50 is 5.87.

Regarding `CO/N=C(\c1ccc(Cl)c(Cl)c1)C(C)C(=O)N[C@H]1N=C(c2ccccc2)c2ccccc2N(C)C1=O` (stereo not given in full), the pIC50 is less than 5.00.

On to `C[C@@H](C(=O)N[C@H]1N=C(c2ccccc2)c2ccccc2N(C)C1=O)[C@@H](O)c1ccc(Cl)c(Cl)c1`, for which the pIC50 is 6.06.

`CN1C(=O)[C@@H](NC(=O)[C@@H](c2ccc(F)cc2)C(O)c2ccc(F)c(F)c2)N=C(c2ccccc2)c2ccccc21` (stereo not given in full) showed a pIC50 of 9.10.

Turning to `O=C1Nc2ccccc2C(c2ccccc2)=N[C@@H]1NC(=O)[C@@H](c1ccc(F)cc1)[C@H](CCO)c1ccc(F)c(F)c1`, the pIC50 was 7.46.

With `C[C@H](C(=O)N[C@H]1N=C(c2ccccc2)c2ccccc2N(C)C1=O)[C@@H](O)c1ccc(Cl)c(Cl)c1`, the pIC50 is 6.42. This pIC50 lies 1.04 log units lower than the previous one.

In turn, `O=C1Nc2ccccc2C(c2ccccc2)=N[C@@H]1NC(=O)[C@@H](c1ccc(F)cc1)[C@H](CO)c1ccc(F)c(F)c1` showed a pIC50 of 10.22.

With `C[C@H](C(=O)N[C@H]1N=C(c2ccccc2)c2ccccc2N(C)C1=O)[C@H](OCC(N)=O)c1ccc(Cl)c(Cl)c1`, the pIC50 was 5.32. This pIC50 lies 4.90 log units lower than the previous one.

The compound `C[C@H](C(=O)N[C@H]1N=C(c2ccccc2)c2ccccc2N(C)C1=O)[C@H](O)c1ccc(Cl)c(Cl)c1` showed a pIC50 of 7.72. This pIC50 lies 2.40 log units higher than the previous one.
